Compound activity as filed in PubChem BioAssay.
Mdm2 ligase inh: blocks human Mdm2 ubiquitin ligase activity; 210,000 compounds, 0.11% hits; signal enhancement, % at 5 µM; cell-based MDM2 ubiquitination luciferase reporter, 2 h; 0 = plate control, 100 = twice control, blank-subtracted; AID 1230; Q00987;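 active = signal enhancement of 30% or more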;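 note: luminescence tracks abundance of the self-degrading MDM2-luciferase fusion protein; higher signal means inhibition of MDM2 E3 ligase activity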
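Material: stable MDM2–luciferase fusion reporter cells / Quantity: 2000 cells/well / Dosing: single 5 µM compound dose, 0.2% final DMSO / Buffer or medium: DMEM / Schedule: 4 h cell settling then 2 h compound exposure, 37 °C / Detection: luminescence with SteadyLite reagent, 15 min at room temperature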
STAT1 act: activators of IFN-gamma induced STAT1 signaling; NIH 3T3 STAT1-luciferase reporter, luminescence; 100% = IFN-gamma alone, no compound; activation (% of control), % at 5.5 µM; 200,000 compounds, 2.6% hits;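 active = activation above the screen-wide mean activation plus 3 SD, cut at about 130% in these data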;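 note: raw ratio to IFN-gamma control signal so 100% means no change and 0% no light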
p97 ATPase inh: blocks human p97 ATPase activity; P55072; recombinant p97 ATPase, Kinase-Glo ATP luminescence, 3 h; inhibition, % at 8 µM; 220,000 compounds, 0.42% hits; AID 1481; in the data active = inhibition above about 15%;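 note: 0% = DMSO vehicle and 100% = wells lacking enzyme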
Wee1 degr inh: inhibitors of human Wee1 degradation; P30291; HeLa Luc-Wee1K328M stability, luciferase luminescence; 100% = proteasome inhibitor MG132 effect; reporter increase, % at 5 µM; 220,000 compounds, 1.2% hits;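 active = activation above the mean of all tested compounds plus 3 SD, set per screening run, cut at about 8.8% in these data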;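 note: cells exposed to compound for 20 h before luminescence read; 0% = DMSO alone and 100% = MG132 at 30 µM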
Target sequence (P30291 whole entry K328M): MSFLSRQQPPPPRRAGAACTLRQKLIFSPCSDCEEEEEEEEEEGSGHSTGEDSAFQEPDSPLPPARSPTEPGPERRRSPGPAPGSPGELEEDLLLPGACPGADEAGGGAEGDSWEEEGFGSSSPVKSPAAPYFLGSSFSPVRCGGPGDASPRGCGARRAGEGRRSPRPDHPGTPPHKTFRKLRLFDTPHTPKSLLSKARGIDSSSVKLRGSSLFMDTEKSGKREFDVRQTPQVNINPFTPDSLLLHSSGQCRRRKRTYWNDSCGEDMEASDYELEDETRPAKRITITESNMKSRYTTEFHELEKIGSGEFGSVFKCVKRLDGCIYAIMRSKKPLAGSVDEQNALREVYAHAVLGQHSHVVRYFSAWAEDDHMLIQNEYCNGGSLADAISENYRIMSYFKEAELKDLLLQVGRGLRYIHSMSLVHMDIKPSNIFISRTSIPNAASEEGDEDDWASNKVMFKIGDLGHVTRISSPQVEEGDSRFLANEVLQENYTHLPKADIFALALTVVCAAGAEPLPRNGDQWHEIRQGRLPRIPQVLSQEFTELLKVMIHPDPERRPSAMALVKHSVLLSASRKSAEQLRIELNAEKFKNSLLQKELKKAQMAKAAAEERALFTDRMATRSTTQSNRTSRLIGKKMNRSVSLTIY
APP 5'UTR act: APP 5'UTR luciferase reporter activation; activation, % at 2 µM; SH-SY5Y APP 5'UTR luciferase reporter, luminescence; zero percent = DMSO vehicle wells; 190,000 compounds, 1% hits;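 active = activation above a set limit, based on mean plus 3 SD of controls, cut at about 140% in these data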
NF-kB neuron act: compounds increasing NF-kB expression in human neuronal cells. 190,000 compounds, 1.6% hits. fold change at 12.5 µM. NF-kB reporter expression; hits give high values; in the data active = fold change above about 3.3
* hit, by the source's call; . = no result shown. This is a sample that favours compounds with a hit; in the whole collection about 4.6% have one here.

SMILES	Mdm2 ligase inh	STAT1 act	p97 ATPase inh	Wee1 degr inh	APP 5'UTR act	NF-kB neuron act
O=C(C1=C(O)C(=O)N(CCc2ccccc2)C1c1cccs1)c1ccco1 (stereo not drawn)	-14.3	103.5	6.4	-1.0	3.6	0.95
Cc1cc(C(F)(F)F)nc(-n2cc(-c3ccccc3)nn2)n1	-1.4	118.1	3.5	2.6	29.1	1.33
CN(CCCN1CCOCC1)Cc1cn(C)nc1-c1ccccc1F	-9.9	105.7	3.6	6.6	3.9	1
Cc1ccc(-n2[nH]c(C)c(C=NC34CN5CN(CN(C5)C3)C4)c2=O)cc1C	-10.0	99.0	-21.4	-1.9	3.0	1.04
Nc1ncccc1OCc1ccc(Cl)c(Cl)c1	-6.3	.	-0.6	2.0	.	.
CC(C)c1cc(C(=O)N2CCCC(CCC(=O)NCc3ccccc3F)C2)n(C)n1 (stereo not drawn)	-20.8	83.6	-0.3	-0.6	-4.5	1.18
Cc1ccc(Cc2cnc(NC(=O)c3ccco3)s2)cc1	-20.6	116.6	-2.2	-0.4	128.0	7.41*
CCOc1ccc(N2C(=O)CN(CC(=O)OC)C2=S)cc1	0.2	96.2	-2.2	2.1	1.5	1.07
CCCCSc1nsc(NC(C)=O)n1	-9.9	127.1	-6.3	0.8	141.7*	3.21
Cc1cc(=O)oc2cc(OCC(O)CN3CCN(c4ccccc4)CC3)ccc12 (stereo not drawn)	-9.5	104.2	-0.5	-2.3	-5.9	0.73
CCOC(=O)C1(CCCc2ccccc2)CCN(C2CCN(C(C)=O)CC2)CC1	-10.8	102.7	-2.6	0.3	-3.3	1.2
C/C(=N\OC(=O)c1cccc(C(F)(F)F)c1)c1sc(-c2ccccc2)nc1C	4.5	96.2	4.2	2.2	10.8	3.98*
C/C(=N\NC(=O)c1ccccc1)c1ccccc1F	-18.7	132.4*	5.6	0.8	94.8	1.02
Cn1ccnc1C1CCCCN1C(=O)c1cc(COc2ccc(F)cc2F)on1 (stereo not drawn)	-9.9	.	3.2	-1.7	.	.
CC(=O)NCc1ccc(C(=O)CCl)s1	3.5	99.0	6.8	1.4	6.7	4.03*
CC(C)=CC(=O)Nc1ccccc1C(N)=O	-19.4	101.2	3.1	-0.8	8.9	1.07
COc1ccc2oc(=O)c(-c3nnc(N)s3)cc2c1	-17.3	120.2	4.0	7.0	42.5	1.87
CN(C)c1ccc(/C=N/NC(=S)NCc2ccco2)cc1	-1.0	104.0	-4.3	1.9	32.0	1
Cc1cccc(NC(=O)c2ccc(COc3ccc4ccccc4c3)o2)n1	0.1	144.8*	-1.8	0.3	21.4	2.3
Cn1cccc1CNC(=O)Nc1ccc(Cl)c(Cl)c1	-20.8	135.2*	-1.8	-0.5	.	1.07
Cc1ccc2c(c1)N(S(=O)(=O)c1ccc(F)cc1)C(C(C)(C)C)CO2 (stereo not drawn)	-34.5	98.5	-0.6	-1.2	.	0.88
O=C(N/N=C/c1ccc(O)c(O)c1)c1cccc(S(=O)(=O)N2CCCCC2)c1	3.0	95.9	1.4	-0.1	5.8	1
O=C(NC(=S)Nc1ccc2ncccc2c1)c1ccccc1	-6.7	131.2*	1.9	6.0	60.4	1.08
CN1CCN(c2ccc(C(=O)c3ccc(F)cc3)cc2)CC1	-14.8	135.8*	3.2	9.0*	74.7	2.73
O=C(O)/C(=C\c1ccc(Cl)cc1)c1ccc(F)cc1	-25.9	103.9	-7.8	1.7	16.9	1.32
SMILES	Mdm2 ligase inh	STAT1 act	p97 ATPase inh	Wee1 degr inh	APP 5'UTR act	NF-kB neuron act
CC(C)C1N=C(c2ccc3c(c2)OCO3)CC(c2ccccc2O)N1 (stereo not drawn)	-2.3	89.5	-1.3	9.4*	104.4	2.54
COCCCNC(=O)CNC(=S)N(Cc1ccc(F)cc1)C1CCCCC1	-17.3	97.8	-1.6	10.3*	-5.9	1
Cc1ccc(OCCSc2ncccn2)c(C)c1	-22.3	135.5*	-3.3	1.1	167.8*	5.46*
Cn1c(=O)[nH]c(=O)c2c1nc(N1CCCCCC1)n2CCSc1nc2ccccc2[nH]1	-3.4	101.5	-6.8	10.7*	-1.5	1.14
O=C(Nc1cnc2ccccc2c1)c1cccc(-n2cnnn2)c1	-13.0	135.0*	6.9	1.0	60.1	1.45
CC(C)OC(=O)Nc1ccc2c(c1)N(C(=O)N1CCN(C)CC1)c1ccccc1CC2	-17.4	.	-62.6	10.6*	.	.
Nc1ccc(C(=O)OCc2nc3c(ccc4ccccc43)[nH]2)cc1	.	150.9*	8.2	6.4	92.3	2.36
c1ccc(-c2csc(Nc3cccnc3)n2)cc1	-21.4	136.2*	-1.8	-3.0	53.3	1.06
Clc1ccc(CSc2nnc(-c3ccc4c(c3)OCO4)o2)cc1	-3.9	103.3	-2.9	-2.5	-3.5	1.24
